Shown are actives, neighbours in structure and some others; about 2.1% of the full set was active somewhere.
m5-HT2A agonist: agonists of mouse serotonin 5-HT2A receptor (HTR2A); P35363; CHO-K1 mHTR2A beta-arrestin complementation, luminescence; percent of 30 µM serotonin response; activation, % at 7.6 µM; hit rate 0.66% among 360,000; AID 624169;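 active means activation above a run cutoff, the mean activation of all tested compounds plus 3 SD, cut at about 14% in these data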;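 further: 0% = plate median of compound wells and 100% = 30 µM serotonin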
EBI2 block: antagonists of human EBI2 receptor; P32249; EBI2 beta-arrestin recruitment, luminescence, 7a,25-OHC stimulated; inhibition, % at 5 µM; hit rate 0.81% among 360,000; AID 651636; in the data active means inhibition above about 38%;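 further: enzyme fragment complementation signal reports receptor beta-arrestin coupling in cells; 0% = agonist plus DMSO wells and 100% = wells without agonist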
Target sequence (P32249 whole entry, looked up, the tested form may be a part): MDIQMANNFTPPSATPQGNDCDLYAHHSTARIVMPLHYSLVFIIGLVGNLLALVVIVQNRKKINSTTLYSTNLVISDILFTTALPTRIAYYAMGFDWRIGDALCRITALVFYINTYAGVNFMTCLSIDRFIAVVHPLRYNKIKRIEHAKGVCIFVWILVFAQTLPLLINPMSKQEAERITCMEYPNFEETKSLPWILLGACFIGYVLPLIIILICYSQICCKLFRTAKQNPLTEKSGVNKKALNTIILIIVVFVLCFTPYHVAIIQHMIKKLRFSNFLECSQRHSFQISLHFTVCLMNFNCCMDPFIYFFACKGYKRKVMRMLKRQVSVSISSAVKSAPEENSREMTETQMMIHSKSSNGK
APJ antag: antagonists of human APJ apelin receptor. P35414. CHO-K1 APJ beta-arrestin complementation, luminescence. inhibition, % at 20 µM. hit rate 0.32% among 330,000;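 active means inhibition above about 40% at 20 µM, limit read from the data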;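 further: cells challenged with 10 nM apelin-13 agonist together with compound; plate controls were apelin-13 plus DMSO wells for no effect and DMSO wells lacking apelin-13 for full effect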
APJ ag: agonists of human APJ apelin receptor. P35414. CHO-K1 APJ PathHunter beta-arrestin, luminescence; 0% DMSO wells, 100% apelin. activation, % at 20 µM. hit rate 0.11% among 330,000. AID 2520;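 active means activation more than six SD over the plate average, tested at 20 µM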;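 further: 0% = DMSO alone and 100% = apelin-13 at 10 nM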
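assay system = CHO-K1 APJ beta-arrestin complementation cell line | input = cell density 1000 per well | dosing = compound 20 µM once, DMSO 1% | timing = compound 90 min 25 °C, reagent 1 h | measured by = luminescence from split beta-galactosidase complementation, Galacton Star/Emerald II substrate | read-out basis = APJ agonist activity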
CCR6 antagonist: CCR6 (human) receptor antagonism. P51684. CHO-K1 CCR6 PathHunter beta-arrestin, luminescence, CCL20-stimulated. inhibition, % at 20 µM. hit rate 0.49% among 340,000. AID 493098;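 active means compounds whose inhibition of the agonist-driven luminescence signal at 20 µM reaches about 50%, limit read from the data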;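 further: cells stimulated with CCL20 at 14 nM final; plate controls were DMSO with CCL20 for no effect and DMSO without agonist for full effect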
CXCR6 block: CXCR6 (human) receptor inhibition; CHO-K1 PathHunter CXCR6 beta-arrestin, luminescence; inhibition, % at 20 µM; hit rate 0.36% among 360,000; AID 602244; in the data active means inhibition above about 34%, passing the limit was not always enough;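 further: antagonist mode with CXCL16 agonist at 10 nM final; 0% = 10 nM CXCL16 with DMSO and 100% = unstimulated wells without agonist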
CXCR6 confirm: confirmation of human CXCR6 receptor antagonists. shares compounds with CXCR6 block. CHO-K1 CXCR6 PathHunter beta-arrestin, luminescence. inhibition, % at 20 µM. hit rate 65% among 700. AID 602409;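 active means mean inhibition over four retests above 40%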;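 further: receptor stimulated with 10 nM CXCL16 agonist; beta-galactosidase fragment complementation upon beta-arrestin recruitment to receptor; plate controls were CXCL16 plus DMSO for no effect and DMSO without CXCL16 for full effect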
* hit, by the source's call; nt = no result given.

SMILES	m5-HT2A agonist	EBI2 block	APJ antag	APJ ag	CCR6 antagonist	CXCR6 block	CXCR6 confirm
CCn1c(SCC(=O)Nc2ccc(OC)cc2)nnc1-c1ccco1	-1	-11	10	0	-3	-2	nt
C=CCS(=O)(=O)N1CCCC(Cc2ccccc2C)(C(=O)OCC)C1 (centres undefined)	1	11	15	-3	12	4	nt
Nc1nc(COc2ccccc2)cs1	0	-11	14	-4	-13	59*	3
COc1cccc(/C=C2/CCC(CN(C)C)C2=O)c1 (centres undefined)	5	23	nt	nt	92*	71*	54*
COc1ccc(OC)c(NC(=S)N(CCc2c(C)[nH]c3ccccc23)Cc2cccs2)c1	13	20	-7	-2	12	5	nt
O=C1OCCN1C(=O)[C@H]1[C@H](c2ccc(Cl)cc2)C(c2ccc(F)cc2)=NN1c1ccc(Br)cc1	9	14	nt	nt	13	38*	-7
CN(C)C(CNC(=O)c1cc(-c2ccco2)nc2ccccc12)c1ccccc1 (centres undefined)	2	0	10	-3	15	-3	nt
CC(=O)Nc1ccc(C(=O)OCC(=O)c2ccc(S(=O)(=O)N3CCCCC3)cc2)cc1	9	7	-7	-9	30	21	nt
COc1ccc(-c2c(-c3cc(OC)cc(OC)c3)n(C)c3ccc(-c4ccc(N(C)C)nc4)cc23)cc1	4	7	17	-1	6	-4	nt
CCOc1ccc(CN2CCN(Cc3cn(CC)nc3C)CC2CCO)cc1 (centres undefined)	0	1	11	-3	-10	47*	2
CCC[n+]1c(C)sc2c3c(ccc21)CCCC3	4	1	28	-1	25	42*	2
COc1ccccc1CN1CCN(S(=O)(=O)c2ccc(C)cc2)CC1	-7	-6	-13	-1	3	5	nt
CC(=O)c1ccc(N2CCN(C(=O)/C=C/c3cccs3)CC2)cc1	-1	15	-10	-4	6	-2	nt
O=C(Cc1ccccc1)N1CCC(c2nc3ccccc3[nH]2)CC1	1	7	-11	-2	0	40*	6
Cc1ccc(-c2cc(C(=O)Nc3ccccc3C(N)=O)c3ccccc3n2)o1	3	11	28	-5	18	47*	1
Cc1ccc(F)cc1CNC(=O)C1CCC(=O)N(C2CC2)C1 (centres undefined)	7	-8	-2	-6	-1	38*	-5
CCOC(=O)c1cc([N+](=O)[O-])c([N+](=O)[O-])cc1NC(C)=O	3	12	nt	nt	nt	67*	64*
COc1ccc(C(=O)NCCc2c[nH]c3ccccc23)cc1	-3	33	3	0	1	-2	nt
CCC(=O)NCCc1c[nH]c2ccccc12	3	-6	6	-1	17	-8	nt
Cc1cc2oc(=O)cc(Cn3ccnc3)c2cc1O	2	-12	-15	-5	-9	2	nt
N#CCCOC1(C#CCN2CCCC2)CCCCC1	3	-3	17	-2	6	-1	nt
O=C(COC(=O)c1ccccc1)c1ccc(S(=O)(=O)N2CCCCC2)cc1	0	26	27	-17	38	27	nt
COc1ccc2sc3ccccc3c(=O)c2c1	-4	-4	6	7	-12	3	nt
CC(=O)Oc1c(/C=C(\C#N)C(N)=O)[nH]c2ccccc12	2	-12	nt	nt	36	42*	16
O=C(C1=C[C@@H](c2ccc(C(F)(F)F)cc2)C[C@@H](OCc2ccc(CO)cc2)O1)N1CCN(Cc2ccc3c(c2)OCO3)CC1	-2	36	0	7	7	6	nt
SMILES	m5-HT2A agonist	EBI2 block	APJ antag	APJ ag	CCR6 antagonist	CXCR6 block	CXCR6 confirm
COc1ccc(NC(=S)Nc2ccc(Oc3ccccc3)cc2)cc1	-6	14	30	-3	12	-3	nt
O=C(c1cccs1)N1CCN(Cc2ccncc2)CC1	8	-6	15	-4	-1	3	nt
CCCCC(=O)NC(=S)Nc1ccccc1C(=O)Nc1ccccc1	-12	15	27	-5	54*	51*	54*
CSCCC(NS(=O)(=O)c1ccc(C)cc1)C(=O)N1CCN(S(=O)(=O)c2ccc(F)cc2)CC1 (centres undefined)	2	1	-37	11	13	-4	nt
CCCNC(=O)c1nnsc1S(=O)c1ccc(Cl)cc1 (centres undefined)	-6	8	40	-6	97*	87*	99*
CC(=O)Nc1ccc(S(=O)(=O)N(C)CC(=O)N/N=C/c2ccc(C(=O)O)cc2)cc1	1	-13	-10	-1	-6	88*	-3
COC(=O)c1ccc(NC(=O)c2nc(S(=O)(=O)Cc3cccc(C)c3)ncc2Cl)cc1	0	47*	34	-11	67*	66*	61*
Cc1c(CCCl)c(Cl)n2c(nc3ccccc32)c1C#N	2	67*	nt	nt	63*	44*	40
Cn1nnnc1SCCNC(=O)C1CCC(=O)N(Cc2ccc(Cl)cc2)C1 (centres undefined)	-2	-11	-13	2	12	-1	nt
Cc1ccc(C)c(NC(=S)/C(=C(\[O-])c2ccc(OC(F)F)cc2)[n+]2ccccc2)c1	-1	-10	3	-5	12	8	nt
Cc1cc(C)cc(NC(=O)C(NCC2CCCO2)c2ccccc2)c1 (centres undefined)	-2	5	-15	-3	8	60*	10
CCOC(=O)c1ccc(NC(=O)c2nc(S(=O)(=O)Cc3ccccc3)ncc2Cl)cc1	-2	42*	34	-3	89*	70*	73*
COc1ccc(-n2c(Cc3cccn3C)nnc2SCC(=O)Nc2ccc(Cl)cc2)cc1	0	34	-2	-1	11	-4	nt
CC(C)[C@H](NC(=O)c1ccc([N+](=O)[O-])cc1Cl)C(=O)N1CCN(C/C=C/c2ccccc2)CC1	-4	22	-1	-1	-5	-19	nt
Cc1ccc(OCCCC(=O)NC(C)c2ccccc2)cc1 (centres undefined)	-2	15	12	-1	-8	-4	nt
COc1cccc(C(=O)Nc2ccc3ccccc3c2)c1	4	13	7	2	3	-6	nt
COc1ccc(Cl)cc1S(=O)(=O)N1CCCc2ccccc21	0	-1	19	0	10	7	nt
CN(C)/C=C/c1oc2ccc(O)cc2c1[N+](=O)[O-]	-4	3	49*	-7	61*	42*	66*
Cc1cnc(C(=O)Nc2cccc3cccnc23)cn1	-1	12	nt	nt	56*	51*	40
CCC(=O)N1CCN(c2cc(C)ccc2C)CC1	5	4	17	-8	-8	2	nt
Cc1c(Cl)cccc1NC(=O)CNC(=O)Cc1n[nH]c(=O)c2ccccc12	12	0	8	-1	2	0	nt
O=C(CN1C(=O)NC2(CCCCC2)C1=O)Nc1ccc(Cl)c(S(=O)(=O)N2CCOCC2)c1	-2	2	6	-4	5	0	nt

Source: PubChem
